# Reference: ChEMBL document CHEMBL4513216, “Probing the Open Global Health Chemical Diversity Library for Multistage-Active Starting Points for Next-Generation Antimalarials” (ACS Infect Dis, 2020)
# Experiment: Toxicity liver stage against HepG2, at 10uM
# Assay type: cell-based
# Design: test concentration 10 uM, cell line HepG2-A16-CD81EGFP
# Settings: human, HepG2-A16-CD81EGFP cells; read-out: INHIBITION
# Procedure, shortened: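 Uninfected HepG2-A16-CD81EGFP cells, 3 × 10^3 per well, 1536-well, plated on prespotted compound at 10 μM final, parasite-free screening media added to match infected plates; puromycin 10 μM positive, DMSO 0.5% negative; run in parallel with 48 h PbLuc assay at 37 °C, 5% CO2; viability by CellTiter-Glo luminescence, normalized to controls.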
row,SMILES,cytotoxicity at 10 µM [%]
1,COC(=O)c1cccc(C(=O)N(C)Cc2cccc(O)c2)c1,9.85
2,O=S(=O)(CC1CCCN1S(=O)(=O)C1CC1)c1ccccc1 (centres undefined),-5.75
3,Cc1ccc(CN2CCC3(CCCN3C(=O)C(C)C)CC2)o1,-5.9
4,CN(C)C(=O)N1CCC2(CC1)C(=O)N(CC1CCOC1)c1ccccc12 (centres undefined),6.68
5,COc1ccc(OC)c(C2CC(=O)Nc3nc(N4CCOCC4)sc32)c1 (centres undefined),14.3
6,CNc1nc2c(s1)C(c1ccc(Cl)cc1Cl)CC(=O)N2 (centres undefined),7
7,CC1c2ncc(Cn3cncn3)n2CCN1C(=O)C1CCOCC1 (centres undefined),-13
8,COCCNC(=O)Cn1cc2c(n1)c(C)nn2C(C)C,-6.24
9,FC(F)(F)c1cc(C2CCCN(c3ncccn3)C2)n2ccnc2n1 (centres undefined),10.4
10,Cc1cc(O)n2nc(C3CCN(C(=O)c4ccccn4)CC3)cc2n1,-3.36
11,CNC(=O)C1CN(C(=O)c2ccncc2)CCN(S(C)(=O)=O)C1 (centres undefined),6.67
12,Cc1noc(-c2cnc(NC3CC3)nc2-c2ccco2)c1C,6.38
13,c1cc(C2CN(C3CCCC3)C2)n[nH]1,4
14,CS(=O)(=O)NCC(=O)NC1CCCN(c2ccccn2)C1 (centres undefined),1.76
15,CC1(C2CCN(CCCC(=O)O)CC2)CN(Cc2ccccc2)C(=O)O1 (centres undefined),-21.9
16,Fc1ccc(N2CCOC(Cc3cccnc3)C2)cc1 (centres undefined),-16.3
17,Cn1cc(C(=O)N2CCCC2c2[nH]ncc2C(N)=O)cn1 (centres undefined),-7.05
18,CCC(=O)N1CCC(Cc2ccccc2-c2ccncc2)(C(N)=O)C1 (centres undefined),-25.3
19,CCCC(NC(=O)c1cnccn1)c1nnc2ccccn12 (centres undefined),11.1
20,CC(C(=O)N1CCOCC1)S(=O)(=O)Cc1nc(C(C)(C)C)no1 (centres undefined),-3.82
21,O=C(NC1CCc2nccn2C1)c1ccc(NC2CC2)nc1 (centres undefined),9.93
22,NC(=O)C1CCN(C(=O)NC2CCN(CC3CCCC3)C2)CC1 (centres undefined),13

row,SMILES,cytotoxicity at 10 µM [%]
1,CC(C)CCC(=O)N1CCN(c2ncnc3nc(N)ccc23)CC1,8.32
2,N#CC1(NC(=O)COc2cc(Cl)cc(Cl)c2)CCOCC1,-2.53
3,CN1CC(NC(=O)Nc2cnn(-c3ccccc3Cl)c2)CCC1=O (centres undefined),-1.54
4,CCN(C(=O)Cn1cc(NC(=O)C(C)(C)C)cn1)c1ccccc1,3.49
5,COCCOCCCC(=O)N1CCC(Cc2ccccc2OC)CC1,7.28
6,COC(=O)C(O)C1CCN(CCc2ccccn2)CC1 (centres undefined),-7.64
7,Cc1noc(C)c1CN1CCN(C(=O)C(C(C)C)n2cncn2)CC1 (centres undefined),1.4
8,COCC(NC(=O)c1cccnc1)c1cccc(C(F)(F)F)c1 (centres undefined),-12.9
9,COC(=O)c1ccoc1CN(C)Cc1cc(OC)c(OC)cc1C,-1.06
10,CCN(Cc1nc2c(cnn2C)c(=O)[nH]1)c1cccc(C)c1C,1.66
11,CCNC(=O)CNC(=O)Nc1c(F)cc(F)cc1-c1ccccc1,-7.55
12,Cc1cnc(C(C)(C)NC(=O)NCc2ccon2)s1,-6.75
13,CC(C)S(=O)(=O)N(C)C(=O)CCc1ccsc1,5.2
14,CCC(CC)CS(=O)(=O)NC(=O)C1CCC1,-6.8
15,COCCNC(=O)NCCCOC1CCCc2ccccc21 (centres undefined),11.7
16,CN(C)C(=O)COc1ccccc1CN1CCOC2(CCCC2)C1,-4.8
17,COc1ccc(NC(=O)NCc2cccc(N(C)C)n2)c(Cl)c1,21.8
18,CCC(C)NS(=O)(=O)Cc1cccc(NC(=O)c2cc[nH]c2C)c1 (centres undefined),3.77
19,CC(NC(=O)NCCCn1cccn1)c1cccnc1 (centres undefined),23.1
20,CS(=O)(=O)CCSc1cccc(C#N)c1,-5.61
21,CC(C)c1cnc(CNc2c(F)cccc2-n2cccn2)o1,-6.07
22,Cc1ccn(-c2ccccc2NCc2ncc[nH]2)n1,-5.95

row,SMILES,cytotoxicity at 10 µM [%]
1,Cc1noc(C(C)C)c1C(=O)NS(=O)(=O)c1ccc2c(c1)OCCCO2,-9.06
2,CC(C)n1nc(CN2CCCC2=O)c2c1CN(C(=O)c1ccc[nH]1)C2,5.39
3,O=C([C@@H]1COC[C@H]2CN(C3CCCCC3)C[C@H]21)N1CCOCC1,-107
4,Cc1ccc(C(=O)N2C[C@@H]3OCCN(CC4CCCC4)[C@@H]3C2)cn1,-76
5,c1ccc(COC[C@@H]2CC[C@H]3[C@H](CCN3c3ncccn3)O2)nc1,-74.6
6,N#CCCNC(=O)c1ccn(-c2ccc3ccccn23)n1,3.82
7,CN(C)CCO[C@H]1CN(C(=O)c2ccc[nH]2)[C@@H]2COC[C@H]12,5.06
8,CN(C)C(=O)N1CCC2(CC(=O)N(c3cccc(C#N)c3)C2)C1 (centres undefined),3.33
9,NC(=O)c1ccc(C2CCCN2C(=O)CCn2nnc3ccccc32)s1 (centres undefined),3.92
10,Cc1ncsc1CCC(=O)NC1CCN(c2ncccc2C#N)CC1,0.84
11,C=C(C)COc1ccccc1CNCCc1cc(O)nc(C)n1,-1.6
12,Cc1ccc(-c2ccnc(NC(C)c3c(C)n[nH]c3C)n2)c(C)n1 (centres undefined),4.51
13,CC(C)c1noc(CC[C@@H]2CCCN3CCCC[C@H]23)n1,-0.143
14,CCc1nc2c(c(NC3CC3)n1)CCN(C(=O)N1CCN(C)CC1)CC2,0.445
15,O=c1cc(-c2ccncc2)nc(-c2ccc(CN3CC[C@H](O)C3)cc2)[nH]1,4.48
16,Cc1ccc(CN2CCC(n3cc(CN4CCC(O)CC4)nn3)CC2)s1,-3.53
17,COC1CCN(c2cc(C(C)C)nc3ccnn23)C1 (centres undefined),0.343
18,CC1CCN(CC(=O)N(Cc2ccccc2)Cc2nccs2)C1=O (centres undefined),-0.0342
19,CCC(CC)CN1CCCn2nc(CNC(=O)COC)cc2C1,2.66
20,O[C@]12CCNC[C@H]1CN(c1ncccc1Cl)CC2,10.2
21,CC(C)[C@H]1COC(=O)N1CC(=O)N1CCN(C(=O)c2ccco2)CC1,4.32
22,Cc1cc(=O)n(CC(=O)Nc2cccc(Cl)c2)nc1C,-6.84

row,SMILES,cytotoxicity at 10 µM [%]
1,CN1C(=O)CC(C(=O)O)C12CCN(Cc1ccc(Cl)cc1F)CC2 (centres undefined),-7.82
2,CCN1CC2(CCN(CCOCCO)CC2)CC(c2ccccc2)C1=O (centres undefined),42.4
3,CCn1c(Cn2cncn2)nnc1C1CCN(C(=O)CCSC)CC1,-13.6
4,c1csc(N2CCCN(Cc3noc(C4CC4)n3)CC2)n1,3.41
5,CNc1nc(CNC(=O)Nc2cccc(CC(F)(F)F)c2)cs1,-9.77
6,CC(C)N(Cc1ccccn1)S(=O)(=O)N1CCCC1c1ccco1 (centres undefined),-3.92
7,N#Cc1ccsc1NC(=O)CN1CCOC(Cn2cccn2)C1 (centres undefined),-5.66
8,CNc1cc(N2CCCC2CNCc2cnc(C)s2)ncn1 (centres undefined),-3.78
9,COCCN1CCN(Cc2csc(-c3cnn(C)c3)n2)CC1,-9.71
10,CCNc1cc2c(nn1)CCN(C(=O)c1ccnc(C)n1)C2,-5.04
11,O=S(=O)(CCCN1CCCC(Cn2cncn2)C1)c1ccccc1 (centres undefined),-11.7
12,CCN(CC)C(=O)NCCc1ccn(-c2ccccc2)n1,-14
13,Cc1cc(CN2Cc3ccccc3CC2c2nnc(C)o2)no1 (centres undefined),2.89
14,CC(C)C(CNC(=O)Nc1cn[nH]c1)N1CCOCC1 (centres undefined),-6.83
15,Cc1ccc(C(=O)N2CCCN(Cc3cscn3)CC2)o1,-10.6
16,Cc1nn(C)c(N2CCOCC2)c1CNCc1ccc2c(c1)OCO2,-17.8
17,Cc1nnc(N2CCC(CCN(C)C)CC2)c(C#N)c1C,-1.33
18,CCc1noc(C)c1C(=O)N1CCCN(Cc2csc(C)n2)CC1,-2.81
19,CC(C)OCCCNC(=O)CS(=O)(=O)Cc1ccc(Cl)c(Cl)c1,-9.7
20,O=C(NCCOc1cccc(Cl)c1)C1CC(=O)N(CC2CC2)C1 (centres undefined),-0.98
21,O=C(COC(=O)Cc1cccs1)NCc1cccc(NC(=O)C2CC2)c1,-8.08
22,COC(=O)c1cccc(OCCn2nc(-c3cccs3)oc2=O)c1,-6.56

row,SMILES,cytotoxicity at 10 µM [%]
1,CCn1nc2c(cc1=O)CN(Cc1nc(-c3ccsc3)no1)CC2,-17.1
2,O=C(c1cccnc1N1CCOCC1)N1CCCC(n2ccnc2)C1 (centres undefined),-3.56
3,CCS(=O)(=O)CCN1CCCC1c1noc(C2CC2)n1 (centres undefined),-6.33
4,CC(O)CN1CCN(C(=O)c2cccc(CC#N)c2)CC1 (centres undefined),-3.74
5,CC(C)c1nnc2n1CCN(CCCS(=O)(=O)c1ccccc1)C2,-12.3
6,CC1CCN(C(=O)c2cccc3ncccc23)CC1,4.21
7,O=C(NCc1cccnc1-n1cccn1)C1CC(=O)N(CC2CC2)C1 (centres undefined),2.77
8,CC(C)CC(=O)N[C@H](C)c1c(-c2ccc(Cl)cc2)noc1C(=O)O,4.76
9,Cc1ccc(CN2CCn3c(CN(C)C(C)C)cnc3C2)s1,8.33
10,CC(C)CC(=O)N1CCC2(CC1)OC(C(N)=O)Cn1ccnc12 (centres undefined),-105
11,CS(=O)(=O)N1CC[C@@H]2[C@@H]1CCN2Cc1ccc2c(c1)OCO2,-5.96
12,Cc1ccccc1CN1CCC2(CC1)CN(S(=O)(=O)c1ccccc1)C2,-2.78
13,COCCNC(=O)[C@H]1C[C@@H]2CCN(c3ccncn3)C[C@H]2O1,2.4
14,O=C1N(c2cncnc2)CCC12CCCN(Cc1cccnc1)C2 (centres undefined),-79.6
15,O=C(NCc1ccco1)[C@H]1CC[C@@H]2[C@@H](CCN2c2ncccn2)O1,-69.6
16,CNC(=O)N1C[C@@H]2C[C@H](C(=O)NCc3cccnc3)[C@H](C1)O2,6.43
17,Cc1ccc(C(NC(=O)C2CCC(O)CC2)c2cccnc2)cc1C (centres undefined),24.2
18,CCCC12CN3CC(C)(CN(C1)C3c1[nH]c(=O)[nH]c(=O)c1C)C2=O (centres undefined),3.15
19,O=C(Nc1ccc(F)cc1)N1C[C@@H]2C[C@H](C(=O)N3CCCC3)[C@H](C1)O2,7.06
20,CCc1nccc(CN2CCC(CNC(=O)C3CCC(C)CC3)C2)n1 (centres undefined),-4.51
21,O=C(NCc1ccccc1)[C@H]1C[C@H]2CN(C(=O)NC3CCCC3)C[C@@H]1O2,2.17
